For series [1], the system named is Hepatitis B virus. The series is described as follows: Antiviral activity against HBV infected in […] cells. Format: functional, organism-based.
Series [2] deals with Hepatitis B virus. As to the kind of experiment: Antiviral activity against HBV genotype D in hydrodynamic injection-based C57BL/6 mouse model of HBV infection assessed as inhibition of HBV replication at 50 mg/kg, po dosed once daily for 7 days by real-time PCR analysis. In kind it is functional, organism-based. A general note: Real-time PCR tracks product formation cycle by cycle.

In series [3] the test system is Hepatitis B virus. As to the kind of experiment: Antiviral activity against HBV genotype D in hydrodynamic injection-based C57BL/6 mouse model of HBV infection assessed as inhibition of serum HBV DNA level at 50 mg/kg, po dosed twice daily for 7 days by real-time PCR analysis. In kind it is functional, organism-based.
For series [4], the system named is Hepatitis B virus. As to the kind of experiment: Antiviral activity against HBV genotype D in hydrodynamic injection-based C57BL/6 mouse model of HBV infection assessed as inhibition of liver HBV DNA level at 50 mg/kg, po dosed twice daily for 7 days by real-time PCR analysis. In kind it is functional, organism-based.
Series [5] deals with Hepatitis B virus. The series is described as follows: Antiviral activity against HBV genotype D in hydrodynamic injection-based C57BL/6 mouse model of HBV infection assessed as inhibition of serum HBV DNA level at 100 mg/kg, po dosed twice daily for 7 days by real-time PCR analysis. In kind it is functional, organism-based.
For series [6], the system named is Hepatitis B virus. As to the kind of experiment: Antiviral activity against HBV genotype D in hydrodynamic injection-based C57BL/6 mouse model of HBV infection assessed as inhibition of liver HBV DNA level at 100 mg/kg, po dosed twice daily for 7 days by real-time PCR analysis. Format: functional, organism-based.
In series [7] the test system is Hepatitis B virus. The series is described as follows: Antiviral activity against HBV genotype D in hydrodynamic injection-based C57BL/6 mouse model of HBV infection assessed as inhibition of serum HBV DNA level at 200 mg/kg, po dosed twice daily for 7 days by real-time PCR analysis. In kind it is functional, organism-based.
Series [8] concerns Hepatitis B virus. As to the kind of experiment: Antiviral activity against HBV genotype D in hydrodynamic injection-based C57BL/6 mouse model of HBV infection assessed as inhibition of liver HBV DNA level at 200 mg/kg, po dosed twice daily for 7 days by real-time PCR analysis. In kind it is functional, organism-based.
Series [9] in a line: Half life in mouse plasma by HPLC analysis. In kind it is ADME, cell-free. An outline of the steps: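 Prodrug incubated in plasma at 37 °C, with percent remaining determined by HPLC to derive half-life.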
A short description of series [10]: Stability in pH 7.4 buffer assessed as compound remaining level after 3 hrs at 37 degC by HPLC analysis. Format: physicochemical. To be noted: read-out: Stability. An outline of the steps:
(§1)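 Prodrug incubated in buffer (0.1 M HCl, pH 5.8, 6.8 or 7.4) at 37 °C; percent of compound remaining determined by HPLC; remaining percentage reported after 3 h, stability meaning no hydrolysis after 2 h.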

The nature of series [11]: Stability in pH 6.8 buffer assessed as compound remaining level at 37 degC by HPLC analysis. Format: physicochemical. An outline of the steps: as §1
Series [12] is described as follows: Stability in pH 5.8 buffer assessed as compound remaining level at 37 degC by HPLC analysis. In kind it is physicochemical. The method in brief: as §1
The test system of series [13] is Hepatitis B virus. As to the kind of experiment: Antiviral activity against HBV infected in human HepAD38 cells. Format: functional, organism-based.
Series [14] deals with Hepatitis B virus. As to the kind of experiment: Inhibition of HBsAg secretion in HBV infected human HepG2.2.15 cells at 2 uM for 4 days by ELISA. In kind it is functional, organism-based. As to conditions: HepG2 2.2.15. The method in brief: (§2)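 HepAD38 or HepG2.2.15 cells were treated at 2 µM for 4 days, with medium replaced every 2 days. Intracellular and extracellular DNA and RNA were quantified by qPCR or qRT-PCR, and HBeAg and HBsAg by ELISA. Results were compared with DMSO vehicle as mean ± SD, using a two-tailed t-test.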
(In an ELISA, binding on a coated surface is turned into a signal by an enzyme label.)

The test system of series [15] is Hepatitis B virus. As to the kind of experiment: Inhibition of HBsAg secretion in HBV infected human HepAD38 cells at 2 uM for 4 days by ELISA. In kind it is functional, organism-based. An outline of the steps: as §2
The subject of series [16] is Hepatitis B virus. As to the kind of experiment: Antiviral activity against HBV infected in human HepAD38 cells assessed as inhibition of intracellular viral RNA accumulation at 2 uM for 4 days by qPCR or qRT-PCR relative to control. In kind it is functional, organism-based. An outline of the steps: as §2
For series [17], the system named is Hepatitis B virus. As to the kind of experiment: Antiviral activity against HBV infected in human HepAD38 cells assessed as inhibition of intracellular viral DNA accumulation at 2 uM for 4 days by qPCR or qRT-PCR relative to control. In kind it is functional, organism-based. The method in brief: as §2
Series [18] has as its system Hepatitis B virus. As to the kind of experiment: Antiviral activity against HBV infected in human HepG2.2.15 cells assessed as inhibition of intracellular viral DNA accumulation at 2 uM for 4 days by qPCR or qRT-PCR relative to control. Format: functional, organism-based. As to conditions: HepG2 2.2.15. An outline of the steps: as §2

The source made the active and inactive calls. The calls are words filed in the database; no cut-off is given here.

By EC50 is commonly meant the concentration needed to bring the measured effect to its halfway point. A high value points to weaker potency. Consider `CCC(C)NS(=O)(=O)c1ccc(F)c(C(=O)Nc2ccc(F)c(F)c2)c1` (stereo not drawn), for which the EC50 in the series with Hepatitis B virus [1] was found to be 0.3 µM.
As to `Cc1cc(Nc2nn(C3CC3)c3cnc(S(=O)(=O)N4CCC(OC(=O)CN(C)C)CC4)cc23)ccc1F`, the result with Hepatitis B virus [2] was inactive. For the same compound, the result with Hepatitis B virus [3], with Hepatitis B virus [4], in the series on Hepatitis B virus [5], in the series on Hepatitis B virus [6], in the series with Hepatitis B virus [7] and in the series on Hepatitis B virus [8] was Active.
For orientation: half-life means the time in which the quantity being followed falls by half. Low readings indicate fast loss, high ones slow loss. In turn, `Cc1cc(Nc2nn(C3CC3)c3cnc(S(=O)(=O)N4CCC(OC(=O)[C@H](C)N)CC4)cc23)ccc1F.O=C(O)C(F)(F)F` displayed a half-life in series [9] of 31.2 min. In [10], the remaining at 3 h turned out to be 55.6%. In addition, the figures for the Stability in [11] and in series [12] were 80.2% and 85.7%, respectively.
Compound `COc1ccccc1/C(Br)=C(\NC(=O)c1ccc([N+](=O)[O-])cc1)C(=O)N1CCCCC1` had an EC50 in the series with Hepatitis B virus [13] of 0.13 µM. Moreover, the inhibition entry with Hepatitis B virus [14] and in the series with Hepatitis B virus [15] was “inactive” throughout. Further, the inhibition result with Hepatitis B virus [16], in the series with Hepatitis B virus [17] and in the series on Hepatitis B virus [18] was “Active” in each case.
